Experimental data published in ChEMBL document CHEMBL1148734, “Structure-activity relationships of phenyl-furanyl-rhodanines as inhibitors of RNA polymerase with antibacterial activity on biofilms” (J Med Chem, 2007).
Values after ≈ are worked out from the molar mass of the structure shown. Active and inactive are the calls of the source. The rule behind the calls is not given here.

Columns and labels:
Escherichia coli [1] = assay: Inhibition of RNA polymerase sigma-70 transcription in Escherichia coli at 10 uM; type: functional
Staphylococcus aureus [2] = assay: Antibacterial activity against multidrug resistant Staphylococcus aureus 49589; type: functional
Summary of the method: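 Broth microdilution MIC following CLSI. Compounds were predissolved in DMSO and tested as serial 2-fold dilutions at final 100 to 0.4 µg/mL. Inoculum was 5 × 10⁵ CFU/mL, and plates were read after 18 h at 37 °C.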

Staphylococcus aureus [3] = assay: Antibacterial activity against Staphylococcus aureus CIP 76.25; type: functional
Bacillus anthracis = assay: Antibacterial activity against Bacillus anthracis 9131; type: functional
[4] = tested on: Staphylococcus epidermidis; assay: Antibacterial activity against Staphylococcus epidermidis 40004; type: functional
CHO = assay: Cytotoxicity against CHO cells; type: cell-based, Cricetulus griseus; conditions: chinese hamster
Summary of the method: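 CHO cells grown in RPMI with 5% fetal calf serum, then exposed to compounds 24 h at 37 °C without serum. MTT added at 300 µg/mL final, 3 h at 37 °C dark; acidified isopropanol added, 1 h at room temperature; OD at 595 nm.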

[5] = tested on: Staphylococcus epidermidis; assay: Antibacterial activity against Staphylococcus epidermidis RP62A biofilms assessed as bacterial count per well at 8 times MIC after 24 hrs; type: functional
Summary of the method: (§1)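 Biofilms from 10⁷ CFU/mL inoculum in MHB grown 24 h at 37 °C, rinsed, then exposed 24 h at 37 °C without shaking in MHB to compound at 8× MIC. Washed, DMSO-lysed, ATP bioluminescence read (luciferase/D-luciferin buffer, pH 7.25). Strain-specific luminescence-to-Log₁₀ CFU/well equations used; triplicate.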

Streptococcus pneumoniae = assay: Antibacterial activity against Streptococcus pneumoniae CIP 103566; type: functional
[6] = tested on: Staphylococcus epidermidis; assay: Antibacterial activity against Staphylococcus epidermidis 48155; type: functional
Clostridioides difficile = assay: Antibacterial activity against Clostridium difficile DSM 1296; type: functional
[7] = tested on: Staphylococcus epidermidis; assay: Antibacterial activity against Staphylococcus epidermidis RP62A; type: functional
Escherichia coli [8] = assay: Antibacterial activity against Escherichia coli tolC CGSC 5633; type: functional
[9] = tested on: Staphylococcus epidermidis; assay: Antibacterial activity against Staphylococcus epidermidis CIP 105777; type: functional
[10] = tested on: Staphylococcus epidermidis; assay: Antibacterial activity against Staphylococcus epidermidis 48155 biofilms assessed as bacterial count per well at 8 times MIC after 24 hrs; type: functional; summary of the method: as §1
[11] = tested on: Staphylococcus epidermidis; assay: Antibacterial activity against Staphylococcus epidermidis 40004 biofilms assessed as bacterial count per well at 8 times MIC after 24 hrs; type: functional; summary of the method: as §1
Escherichia coli [12] = assay: Antibacterial activity against Escherichia coli tolC CGSC 5633 in presence of 1% HSA; type: functional, organism-based
Albumin = Albumin (Homo sapiens, UniProt P02768); assay: Binding affinity to HSA by SPR method; type: ADME; conditions: isolated protein
Sequence of Albumin (P02768 whole entry): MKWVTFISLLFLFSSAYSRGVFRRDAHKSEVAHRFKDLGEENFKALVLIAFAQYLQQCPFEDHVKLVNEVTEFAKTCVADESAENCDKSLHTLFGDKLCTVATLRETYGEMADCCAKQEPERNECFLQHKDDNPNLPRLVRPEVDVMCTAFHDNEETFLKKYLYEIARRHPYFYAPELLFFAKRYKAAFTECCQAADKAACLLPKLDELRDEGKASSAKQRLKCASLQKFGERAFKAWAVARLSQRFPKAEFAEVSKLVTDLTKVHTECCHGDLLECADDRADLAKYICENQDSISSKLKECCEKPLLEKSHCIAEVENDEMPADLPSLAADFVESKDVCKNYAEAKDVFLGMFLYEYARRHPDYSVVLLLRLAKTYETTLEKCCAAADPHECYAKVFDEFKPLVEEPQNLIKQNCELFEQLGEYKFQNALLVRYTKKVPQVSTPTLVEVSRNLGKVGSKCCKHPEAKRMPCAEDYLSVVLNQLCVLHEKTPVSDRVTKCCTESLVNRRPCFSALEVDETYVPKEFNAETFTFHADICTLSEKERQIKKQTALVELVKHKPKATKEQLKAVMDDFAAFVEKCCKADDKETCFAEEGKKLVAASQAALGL
Summary of the method: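 SPR at 25 °C; HSA amine-coupled on CM5 chip (9000–11 000 RU). Compounds at 50 µM in PBS with 5% DMSO, 30 µL/min, duplicate 60 s injections over HSA and reference surfaces. Double referencing with buffer blanks; DMSO bulk correction from calibration curve (4.5–5.8% DMSO).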

[13] = Inhibition of Escherichia coli RNA polymerase sigma-70 factor

SMILES | inhibition at 10 µM (Escherichia coli [1]) [%] | MIC (Staphylococcus aureus [2]) [µg/mL] | MIC (Staphylococcus aureus [3]) [µg/mL] | MIC (Bacillus anthracis) [µg/mL] | MIC [4] [µg/mL] | Activity (CHO) | log10CFU/ml [5] | MIC (Streptococcus pneumoniae) [µg/mL] | MIC [6] [µg/mL] | MIC (Clostridioides difficile) [µg/mL] | MIC [7] [µg/mL] | MIC (Escherichia coli [8]) [µg/mL] | MIC [9] [µg/mL] | log10CFU/ml [10] | log10CFU/ml [11] | Activity (Escherichia coli [12]) | Activity (Albumin) | IC50 [13] [µM]
C=CCN1C(=O)/C(=C/c2cc(C)n(-c3cccc(C(=O)O)c3)c2C)SC1=S | 100 | 25 (≈ 62.7 µM) | 50 (≈ 125 µM) | 6.25 (≈ 15.7 µM) | 50 (≈ 125 µM) | >= 100 ug ml-1 | 2.8 | 25 (≈ 62.7 µM) | 25 (≈ 62.7 µM) | 6.25 (≈ 15.7 µM) | 25 (≈ 62.7 µM) | 50 (≈ 125 µM) | 25 (≈ 62.7 µM) | 1.8 | 2.3 |  |  | 
C=CCN1C(=O)/C(=C/c2ccc(-c3ccc(C(=O)O)cc3)o2)SC1=S | 98 | ≥ 100 | ≥ 100 | 3.13 (≈ 8.43 µM) | 6.25 (≈ 16.8 µM) | >= 100 ug ml-1 |  | ≥ 100 | 3.13 (≈ 8.43 µM) | ≥ 100 | 3.13 (≈ 8.43 µM) | 12.5 (≈ 33.7 µM) | 3.13 (≈ 8.43 µM) |  |  | inactive | Active | 
C=CCN1C(=O)/C(=C/c2ccc(-c3cccc(C(=O)O)c3)o2)SC1=S | 97 | 25 (≈ 67.3 µM) | 12.5 (≈ 33.7 µM) | 6.25 (≈ 16.8 µM) | 25 (≈ 67.3 µM) | >= 100 ug ml-1 |  | 50 (≈ 135 µM) | 25 (≈ 67.3 µM) | 12.5 (≈ 33.7 µM) | 12.5 (≈ 33.7 µM) | 6.25 (≈ 16.8 µM) | 3.13 (≈ 8.43 µM) |  |  | inactive | Active | 
C=CCN1C(=O)/C(=C/c2c[nH]c3c(C(=O)O)cccc23)SC1=S | 95 | 50 (≈ 145 µM) | 50 (≈ 145 µM) | 12.5 (≈ 36.3 µM) | 25 (≈ 72.6 µM) | >= 100 ug ml-1 |  | 50 (≈ 145 µM) | 25 (≈ 72.6 µM) | 25 (≈ 72.6 µM) | 25 (≈ 72.6 µM) | ≥ 100 | 25 (≈ 72.6 µM) |  |  |  |  | 
C=CCN1C(=O)/C(=C/c2ccc(-c3ccc(CCC(=O)O)cc3)o2)SC1=S | 68 | 25 (≈ 62.6 µM) | 25 (≈ 62.6 µM) | 12.5 (≈ 31.3 µM) | 25 (≈ 62.6 µM) | >= 100 ug ml-1 |  | ≥ 100 | 12.5 (≈ 31.3 µM) | 50 (≈ 125 µM) | 25 (≈ 62.6 µM) | 12.5 (≈ 31.3 µM) | 25 (≈ 62.6 µM) |  |  | inactive | Active | 
C=CCN1C(=O)/C(=C/c2ccc(-c3ccc(C(=O)O)c(Cl)c3)o2)SC1=S | 100 | 50 (≈ 123 µM) | 50 (≈ 123 µM) | 3.13 (≈ 7.71 µM) | 6.25 (≈ 15.4 µM) | >= 100 ug ml-1 |  | 12.5 (≈ 30.8 µM) | 12.5 (≈ 30.8 µM) | 12.5 (≈ 30.8 µM) | 6.25 (≈ 15.4 µM) | 25 (≈ 61.6 µM) | 6.25 (≈ 15.4 µM) |  |  | inactive | Active | 
C=CCN1C(=O)/C(=C/c2ccc(-c3ccc(O)cc3)o2)SC1=S | 84 | 25 (≈ 72.8 µM) | 6.25 (≈ 18.2 µM) | 6.25 (≈ 18.2 µM) | 12.5 (≈ 36.4 µM) | >= 100 ug ml-1 |  | 25 (≈ 72.8 µM) | 12.5 (≈ 36.4 µM) | 50 (≈ 146 µM) | 12.5 (≈ 36.4 µM) | 3.13 (≈ 9.11 µM) | 12.5 (≈ 36.4 µM) |  |  |  |  | 
O=C(O)c1ccc(/C=C2\SC(=S)N(Cc3ccco3)C2=O)cc1 | 5 |  |  |  |  |  |  |  |  |  |  | ≥ 100 | ≥ 100 |  |  |  |  | 87
C=CCN1C(=O)/C(=C/c2ccc(C)o2)SC1=S | 3 |  |  |  |  |  |  |  |  |  |  | ≥ 100 | ≥ 100 |  |  |  |  | ≥ 100
C=CCN1C(=O)/C(=C/c2ccc(-c3ccccc3)o2)SC1=S | 46 | ≥ 100 | ≥ 100 | 0.78 (≈ 2.38 µM) |  | >= 100 ug ml-1 |  | ≥ 100 |  | ≥ 100 | ≥ 100 | 3.13 (≈ 9.56 µM) | ≥ 100 |  |  |  |  | 
C=CCN1C(=O)/C(=C/c2cccc(-c3cccc(C(=O)O)c3)c2)SC1=S | 26 | 25 (≈ 65.5 µM) | ≥ 100 | 12.5 (≈ 32.8 µM) | 50 (≈ 131 µM) | >= 100 ug ml-1 |  | ≥ 100 | 50 (≈ 131 µM) | 12.5 (≈ 32.8 µM) | 25 (≈ 65.5 µM) | ≥ 100 | 25 (≈ 65.5 µM) |  |  |  |  | 
C=CCN1C(=O)/C(=C/c2cc(C)n(CC)c2C)SC1=S | 5 |  |  |  |  |  |  |  |  |  |  | ≥ 100 | ≥ 100 |  |  |  |  | ≥ 100
C=CCN1C(=O)/C(=C/c2ccc(-c3ccc(C(N)=O)cc3)o2)SC1=S | 102 | ≥ 100 | ≥ 100 | 12.5 (≈ 33.7 µM) |  | >= 100 ug ml-1 |  | ≥ 100 |  | ≥ 100 | ≥ 100 | 1.56 (≈ 4.21 µM) | ≥ 100 |  |  |  |  | 
C=CCN1C(=O)/C(=C/c2cccc(C(=O)O)c2)SC1=S |  |  |  |  |  |  |  |  |  |  |  | ≥ 100 | ≥ 100 |  |  |  |  | ≥ 100
